Data as given in ChEMBL document CHEMBL2401720, “Synthesis and structure-activity relationship studies of O-biphenyl-3-yl carbamates as peripherally restricted fatty acid amide hydrolase inhibitors” (J Med Chem, 2013).
Active and inactive are the calls of the source. The calls are words filed in the database; no cut-off is given here.

Experiments:
Mus musculus [1] = test: In vivo inhibition of FAAH in Swiss Webster mouse brain using [3H]-ethanolamine as substrate at 1 mg/kg, ip after 1 hr by liquid scintillation counting analysis relative to control; format: functional; details: route intraperitoneal
Mus musculus [2] = test: In vivo inhibition of FAAH in Swiss Webster mouse brain using [3H]-ethanolamine as substrate at 40 mg/kg, sc after 1 hr by liquid scintillation counting analysis in presence of Abcg2 inhibitor Ko-143; format: functional, organism-based; design: dose 40 mg/kg
Mus musculus [3] = test: In vivo inhibition of FAAH in Swiss Webster mouse brain using [3H]-ethanolamine as substrate at 75 mg/kg, sc after 1 hr by liquid scintillation counting analysis; format: functional, organism-based; design: dose 75 mg/kg
Mus musculus [4] = test: In vivo inhibition of FAAH in Swiss Webster mouse liver using [3H]-ethanolamine as substrate at 1 mg/kg, ip after 1 hr by liquid scintillation counting analysis relative to control; format: functional; details: route intraperitoneal
Mus musculus [5] = test: In vivo inhibition of FAAH in sc dosed Swiss Webster mouse brain using [3H]-ethanolamine as substrate after 1 hr by liquid scintillation counting analysis; format: functional, organism-based
Mus musculus [6] = test: In vivo inhibition of FAAH in ip dosed Swiss Webster mouse brain using [3H]-ethanolamine as substrate after 1 hr by liquid scintillation counting analysis; format: functional
Mus musculus [7] = test: In vivo inhibition of FAAH in ip dosed Swiss Webster mouse peripheral tissue; format: functional
Mus musculus [8] = test: In vivo inhibition of FAAH in Swiss Webster mouse brain using [3H]-ethanolamine as substrate at 25 mg/kg, sc after 1 hr by liquid scintillation counting analysis in presence of Abcg2 inhibitor Ko-143; format: functional, organism-based; design: dose 25 mg/kg
Method in brief: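 Adult male Swiss-Webster mice (25-30 g) got Ko-143 (15 mg/kg, i.p., in saline/PEG400/Tween80 18:1:1 with 30% DMSO) 20 min before a single s.c. dose of inhibitor in the same vehicle without DMSO. Brain taken 1 h later and homogenate supernatant (1000 × g) assayed: 37°C, 30 min, pH 7.5 Tris, 0.05% BSA, 10 μM anandamide plus [ethanolamine-3H]anandamide, aqueous-phase scintillation counting; mean ± s.e.m., n = 3-4.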

Mus musculus [9] = test: In vivo inhibition of FAAH in ip dosed Swiss Webster mouse liver; format: functional
[10] = target: T1, Fatty-acid amide hydrolase 1 (Rattus norvegicus, UniProt P97612); test: Inhibition of Wistar rat brain FAAH using [3H]-ethanolamine as substrate preincubated for 20 mins followed by substrate addition by liquid scintillation counting analysis
T1 sequence (P97612 whole entry): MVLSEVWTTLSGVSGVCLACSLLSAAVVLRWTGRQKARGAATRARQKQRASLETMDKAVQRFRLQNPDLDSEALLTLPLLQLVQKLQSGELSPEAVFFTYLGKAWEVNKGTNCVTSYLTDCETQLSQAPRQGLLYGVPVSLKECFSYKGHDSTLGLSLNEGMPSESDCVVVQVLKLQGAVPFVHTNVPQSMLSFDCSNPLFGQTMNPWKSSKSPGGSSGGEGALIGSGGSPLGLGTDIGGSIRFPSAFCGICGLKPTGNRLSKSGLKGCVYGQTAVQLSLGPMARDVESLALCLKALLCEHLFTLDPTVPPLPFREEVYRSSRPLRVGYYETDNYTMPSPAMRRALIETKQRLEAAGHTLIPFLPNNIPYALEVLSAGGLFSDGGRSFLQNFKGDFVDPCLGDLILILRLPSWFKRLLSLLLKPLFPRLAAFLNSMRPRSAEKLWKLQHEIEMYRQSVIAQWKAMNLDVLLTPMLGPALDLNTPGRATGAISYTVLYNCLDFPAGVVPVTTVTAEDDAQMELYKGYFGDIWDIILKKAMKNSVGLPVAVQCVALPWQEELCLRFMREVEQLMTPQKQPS
Method in brief: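 FAAH source was the membrane homogenate of Wistar rat brain (50 μg protein). It was preincubated with inhibitor for 20 min at 37°C, then incubated 30 min at 37°C in Tris 50 mM pH 7.5 with 0.05% fatty acid-free BSA, 10 μM anandamide and anandamide[ethanolamine-3H]. The reaction was stopped with chloroform/methanol (1:1), and aqueous-layer radioactivity was counted by liquid scintillation to give IC50.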

| Structure (SMILES) | inhibition in vivo at 1 mg/kg (Mus musculus [1]) [%] | inhibition (Mus musculus [2]) | inhibition (Mus musculus [3]) | inhibition in vivo at 1 mg/kg (Mus musculus [4]) [%] | inhibition (Mus musculus [5]) | ED50 (Mus musculus [6]) [mg/kg] | ED50 (Mus musculus [7]) [mg/kg] | inhibition (Mus musculus [8]) | ED50 (Mus musculus [9]) [mg/kg] | IC50 [10] [nM] |
| --- | --- | --- | --- | --- | --- | --- | --- | --- | --- | --- |
| NC(=O)c1cccc(-c2cc(OC(=O)NC3CCCCC3)ccc2C(=O)O)c1 | -2.1 | inactive | inactive | 86.3 | Dose-dependent effect | – | – | – | – | – |
| NC(=O)c1cccc(-c2cc(O)cc(OC(=O)NC3CCCCC3)c2)c1 | -4.2 | Active | – | 89.5 | Dose-dependent effect | 75 | – | – | – | – |
| NC(=O)c1cccc(-c2cc(OC(=O)NC3CCCCC3)ccc2O)c1 | -3 | – | – | 91.7 | Dose-dependent effect | 40 | 0.2 | Active | 0.2 | – |
| CC(O)c1cccc(-c2cc(OC(=O)NC3CCCCC3)ccc2O)c1 (stereo not given) | 89.6 | – | – | 80.9 | – | – | – | – | – | 2 |
